Measured values from ChEMBL document CHEMBL5058577, “EUbOPEN Chemogenomics Library 2 (Multiplex)” (2022).

Tested on: U2OS
Experiment: Multiplex assay against U2OS
Format: toxicity, cell-based
Conditions: human
Procedure, shortened: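 Phenotypes for tubulin, mitochondrial mass and membrane permeability are expressed as per cents of healthy-nucleus cells. Cells were stained live at seeding with Hoechst33342, BioTracker Green Microtubule Cytoskeleton Dye, MitoTracker Red and Annexin V Alexa Fluor 680, then imaged after compound addition on a CQ1 microscope at 37°C and 5% CO2. Machine-learning gating in CellPathfinder separated Hoechst high-intensity objects from normal cells, divided normal cells by nuclear state (healthy, pyknosed, fragmented) and divided pyknosed cells into mitotic or apoptotic.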

[1] = 12 h, 1 µM, compound concentration 1 uM, replicate 1
[2] = 12 h, 1 µM, compound concentration 1 uM, replicate 2
[3] = 12 h, 10 µM, compound concentration 10 uM, replicate 1
[4] = 12 h, 10 µM, compound concentration 10 uM, replicate 2
[5] = 24 h, 1 µM, compound concentration 1 uM, replicate 1
[6] = 24 h, 1 µM, compound concentration 1 uM, replicate 2
[7] = 24 h, 10 µM, compound concentration 10 uM, replicate 1
[8] = 24 h, 10 µM, compound concentration 10 uM, replicate 2
[9] = 48 h, 1 µM, compound concentration 1 uM, replicate 1
[10] = 48 h, 1 µM, compound concentration 1 uM, replicate 2
[11] = 48 h, 10 µM, compound concentration 10 uM, replicate 1
[12] = 48 h, 10 µM, compound concentration 10 uM, replicate 2

CCc1nn2c(C)cc(C)nc2c1Cc1ccc(-c2nnc(C3CCNCC3)o2)cc1
Population Apoptotic (%) [1]: 42% | Population Fragmented Nuclei (%) [1]: 28% | Population Healthy Nuclei (%) [1]: 60% | Population Hoechst High Intensity Objects (%) [1]: 3% | Population Membrane Permeable-Phenotype (%) [1]: 12% | Population Mitochondria Different-Phenotype (%) [1]: 10% | Population Mitotic Cells (%) [1]: 57% | Population Normal (%) [1]: 96% | Population Pyknosed Nuclei (%) [1]: 10% | Population Tubulin-Different-Phenotype (%) [1]: 11% | Total Cell Count [1]: 251 | Population Apoptotic (%) [2]: 85% | Population Fragmented Nuclei (%) [2]: 9% | Population Healthy Nuclei (%) [2]: 84% | Population Hoechst High Intensity Objects (%) [2]: 2% | Population Membrane Permeable-Phenotype (%) [2]: 14% | Population Mitochondria Different-Phenotype (%) [2]: 17% | Population Mitotic Cells (%) [2]: 14% | Population Normal (%) [2]: 97% | Population Pyknosed Nuclei (%) [2]: 6% | Population Tubulin-Different-Phenotype (%) [2]: 4% | Total Cell Count [2]: 110 | Population Apoptotic (%) [3]: 68% | Population Fragmented Nuclei (%) [3]: 24% | Population Healthy Nuclei (%) [3]: 55% | Population Hoechst High Intensity Objects (%) [3]: 5% | Population Membrane Permeable-Phenotype (%) [3]: 26% | Population Mitochondria Different-Phenotype (%) [3]: 43% | Population Mitotic Cells (%) [3]: 31% | Population Normal (%) [3]: 94% | Population Pyknosed Nuclei (%) [3]: 20% | Population Tubulin-Different-Phenotype (%) [3]: 28% | Total Cell Count [3]: 214 | Population Apoptotic (%) [4]: 77% | Population Fragmented Nuclei (%) [4]: 8% | Population Healthy Nuclei (%) [4]: 76% | Population Hoechst High Intensity Objects (%) [4]: 2% | Population Membrane Permeable-Phenotype (%) [4]: 30% | Population Mitochondria Different-Phenotype (%) [4]: 62% | Population Mitotic Cells (%) [4]: 22% | Population Normal (%) [4]: 97% | Population Pyknosed Nuclei (%) [4]: 14% | Population Tubulin-Different-Phenotype (%) [4]: 44% | Total Cell Count [4]: 129 | Population Apoptotic (%) [5]: 80% | Population Fragmented Nuclei (%) [5]: 26% | Population Healthy Nuclei (%) [5]: 63% | Population Hoechst High Intensity Objects (%) [5]: 2% | Population Membrane Permeable-Phenotype (%) [5]: 4% | Population Mitochondria Different-Phenotype (%) [5]: 6% | Population Mitotic Cells (%) [5]: 20% | Population Normal (%) [5]: 97% | Population Pyknosed Nuclei (%) [5]: 10% | Population Tubulin-Different-Phenotype (%) [5]: 3% | Total Cell Count [5]: 296 | Population Apoptotic (%) [6]: 87% | Population Fragmented Nuclei (%) [6]: 13% | Population Healthy Nuclei (%) [6]: 80% | Population Hoechst High Intensity Objects (%) [6]: 3% | Population Membrane Permeable-Phenotype (%) [6]: 7% | Population Mitochondria Different-Phenotype (%) [6]: 12% | Population Mitotic Cells (%) [6]: 12% | Population Normal (%) [6]: 96% | Population Pyknosed Nuclei (%) [6]: 6% | Total Cell Count [6]: 130 | Population Apoptotic (%) [7]: 77% | Population Fragmented Nuclei (%) [7]: 24% | Population Healthy Nuclei (%) [7]: 55% | Population Hoechst High Intensity Objects (%) [7]: 3% | Population Membrane Permeable-Phenotype (%) [7]: 9% | Population Mitochondria Different-Phenotype (%) [7]: 40% | Population Mitotic Cells (%) [7]: 22% | Population Normal (%) [7]: 96% | Population Pyknosed Nuclei (%) [7]: 19% | Population Tubulin-Different-Phenotype (%) [7]: 7% | Total Cell Count [7]: 236 | Population Apoptotic (%) [8]: 71% | Population Fragmented Nuclei (%) [8]: 15% | Population Healthy Nuclei (%) [8]: 71% | Population Membrane Permeable-Phenotype (%) [8]: 16% | Population Mitochondria Different-Phenotype (%) [8]: 61% | Population Mitotic Cells (%) [8]: 28% | Population Pyknosed Nuclei (%) [8]: 13% | Population Tubulin-Different-Phenotype (%) [8]: 28% | Total Cell Count [8]: 163 | Population Apoptotic (%) [9]: 90% | Population Fragmented Nuclei (%) [9]: 17% | Population Healthy Nuclei (%) [9]: 71% | Population Hoechst High Intensity Objects (%) [9]: 2% | Population Membrane Permeable-Phenotype (%) [9]: 6% | Population Mitochondria Different-Phenotype (%) [9]: 2% | Population Mitotic Cells (%) [9]: 10% | Population Normal (%) [9]: 97% | Population Pyknosed Nuclei (%) [9]: 10% | Population Tubulin-Different-Phenotype (%) [9]: 4% | Total Cell Count [9]: 376 | Population Apoptotic (%) [10]: 85% | Population Fragmented Nuclei (%) [10]: 12% | Population Healthy Nuclei (%) [10]: 72% | Population Membrane Permeable-Phenotype (%) [10]: 7% | Population Mitochondria Different-Phenotype (%) [10]: 6% | Population Mitotic Cells (%) [10]: 14% | Population Pyknosed Nuclei (%) [10]: 14% | Total Cell Count [10]: 187 | Population Apoptotic (%) [11]: 82% | Population Fragmented Nuclei (%) [11]: 24% | Population Healthy Nuclei (%) [11]: 55% | Population Hoechst High Intensity Objects (%) [11]: 2% | Population Membrane Permeable-Phenotype (%) [11]: 10% | Population Mitochondria Different-Phenotype (%) [11]: 29% | Population Mitotic Cells (%) [11]: 17% | Population Normal (%) [11]: 97% | Population Pyknosed Nuclei (%) [11]: 19% | Population Tubulin-Different-Phenotype (%) [11]: 3% | Total Cell Count [11]: 290 | Population Apoptotic (%) [12]: 75% | Population Fragmented Nuclei (%) [12]: 12% | Population Healthy Nuclei (%) [12]: 71% | Population Membrane Permeable-Phenotype (%) [12]: 22% | Population Mitochondria Different-Phenotype (%) [12]: 31% | Population Mitotic Cells (%) [12]: 24% | Population Pyknosed Nuclei (%) [12]: 15% | Population Tubulin-Different-Phenotype (%) [12]: 18% | Total Cell Count [12]: 219

N[C@](CC1c2ccccc2Oc2ccccc21)(C(=O)O)[C@H]1C[C@@H]1C(=O)O
Population Apoptotic (%) [1]: 80% | Population Fragmented Nuclei (%) [1]: 22% | Population Healthy Nuclei (%) [1]: 67% | Population Hoechst High Intensity Objects (%) [1]: 1% | Population Membrane Permeable-Phenotype (%) [1]: 6% | Population Mitochondria Different-Phenotype (%) [1]: 2% | Population Mitotic Cells (%) [1]: 20% | Population Normal (%) [1]: 98% | Population Pyknosed Nuclei (%) [1]: 9% | Population Tubulin-Different-Phenotype (%) [1]: 4% | Total Cell Count [1]: 218 | Population Apoptotic (%) [2]: 72% | Population Fragmented Nuclei (%) [2]: 10% | Population Healthy Nuclei (%) [2]: 79% | Population Membrane Permeable-Phenotype (%) [2]: 1% | Population Mitochondria Different-Phenotype (%) [2]: 8% | Population Mitotic Cells (%) [2]: 27% | Population Tubulin-Different-Phenotype (%) [2]: 3% | Total Cell Count [2]: 114 | Population Apoptotic (%) [3]: 84% | Population Fragmented Nuclei (%) [3]: 18% | Population Healthy Nuclei (%) [3]: 72% | Population Hoechst High Intensity Objects (%) [3]: 3% | Population Membrane Permeable-Phenotype (%) [3]: 5% | Population Mitochondria Different-Phenotype (%) [3]: 3% | Population Mitotic Cells (%) [3]: 16% | Population Normal (%) [3]: 96% | Population Pyknosed Nuclei (%) [3]: 8% | Population Tubulin-Different-Phenotype (%) [3]: 2% | Total Cell Count [3]: 295 | Population Apoptotic (%) [4]: 83% | Population Fragmented Nuclei (%) [4]: 19% | Population Healthy Nuclei (%) [4]: 76% | Population Hoechst High Intensity Objects (%) [4]: 0% | Population Membrane Permeable-Phenotype (%) [4]: 7% | Population Mitochondria Different-Phenotype (%) [4]: 0% | Population Normal (%) [4]: 100% | Population Pyknosed Nuclei (%) [4]: 4% | Total Cell Count [4]: 141 | Population Apoptotic (%) [5]: 78% | Population Fragmented Nuclei (%) [5]: 20% | Population Healthy Nuclei (%) [5]: 70% | Population Hoechst High Intensity Objects (%) [5]: 1% | Population Membrane Permeable-Phenotype (%) [5]: 1% | Population Mitochondria Different-Phenotype (%) [5]: 1% | Population Mitotic Cells (%) [5]: 21% | Population Normal (%) [5]: 98% | Population Pyknosed Nuclei (%) [5]: 8% | Population Tubulin-Different-Phenotype (%) [5]: 1% | Total Cell Count [5]: 272 | Population Apoptotic (%) [6]: 63% | Population Fragmented Nuclei (%) [6]: 14% | Population Healthy Nuclei (%) [6]: 77% | Population Hoechst High Intensity Objects (%) [6]: 0% | Population Membrane Permeable-Phenotype (%) [6]: 4% | Population Mitochondria Different-Phenotype (%) [6]: 5% | Population Mitotic Cells (%) [6]: 36% | Population Normal (%) [6]: 99% | Population Tubulin-Different-Phenotype (%) [6]: 2% | Total Cell Count [6]: 137 | Population Apoptotic (%) [7]: 80% | Population Fragmented Nuclei (%) [7]: 13% | Population Healthy Nuclei (%) [7]: 79% | Population Hoechst High Intensity Objects (%) [7]: 3% | Population Membrane Permeable-Phenotype (%) [7]: 3% | Population Mitochondria Different-Phenotype (%) [7]: 3% | Population Mitotic Cells (%) [7]: 20% | Population Normal (%) [7]: 96% | Population Pyknosed Nuclei (%) [7]: 7% | Population Tubulin-Different-Phenotype (%) [7]: 1% | Total Cell Count [7]: 365 | Population Apoptotic (%) [8]: 81% | Population Fragmented Nuclei (%) [8]: 15% | Population Healthy Nuclei (%) [8]: 77% | Population Hoechst High Intensity Objects (%) [8]: 0% | Population Membrane Permeable-Phenotype (%) [8]: 8% | Population Mitochondria Different-Phenotype (%) [8]: 1% | Population Mitotic Cells (%) [8]: 18% | Population Normal (%) [8]: 99% | Population Pyknosed Nuclei (%) [8]: 6% | Population Tubulin-Different-Phenotype (%) [8]: 3% | Total Cell Count [8]: 164 | Population Apoptotic (%) [9]: 89% | Population Fragmented Nuclei (%) [9]: 14% | Population Healthy Nuclei (%) [9]: 75% | Population Hoechst High Intensity Objects (%) [9]: 2% | Population Membrane Permeable-Phenotype (%) [9]: 3% | Population Mitochondria Different-Phenotype (%) [9]: 1% | Population Mitotic Cells (%) [9]: 10% | Population Normal (%) [9]: 97% | Population Pyknosed Nuclei (%) [9]: 9% | Population Tubulin-Different-Phenotype (%) [9]: 1% | Total Cell Count [9]: 403 | Population Apoptotic (%) [10]: 85% | Population Fragmented Nuclei (%) [10]: 16% | Population Healthy Nuclei (%) [10]: 72% | Population Hoechst High Intensity Objects (%) [10]: 1% | Population Membrane Permeable-Phenotype (%) [10]: 5% | Population Mitochondria Different-Phenotype (%) [10]: 3% | Population Mitotic Cells (%) [10]: 15% | Population Normal (%) [10]: 98% | Population Pyknosed Nuclei (%) [10]: 10% | Population Tubulin-Different-Phenotype (%) [10]: 4% | Total Cell Count [10]: 190 | Population Apoptotic (%) [11]: 90% | Population Fragmented Nuclei (%) [11]: 15% | Population Healthy Nuclei (%) [11]: 77% | Population Hoechst High Intensity Objects (%) [11]: 1% | Population Membrane Permeable-Phenotype (%) [11]: 4% | Population Mitochondria Different-Phenotype (%) [11]: 3% | Population Mitotic Cells (%) [11]: 10% | Population Normal (%) [11]: 98% | Population Pyknosed Nuclei (%) [11]: 7% | Population Tubulin-Different-Phenotype (%) [11]: 2% | Total Cell Count [11]: 554 | Population Apoptotic (%) [12]: 81% | Population Fragmented Nuclei (%) [12]: 12% | Population Healthy Nuclei (%) [12]: 78% | Population Hoechst High Intensity Objects (%) [12]: 0% | Population Membrane Permeable-Phenotype (%) [12]: 7% | Population Mitochondria Different-Phenotype (%) [12]: 1% | Population Mitotic Cells (%) [12]: 18% | Population Normal (%) [12]: 100% | Population Pyknosed Nuclei (%) [12]: 9% | Population Tubulin-Different-Phenotype (%) [12]: 3% | Total Cell Count [12]: 238
